Experiment: Toxicity liver stage against HepG2, at 10uM
Format: cell-based
Set-up: test concentration 10 uM, cell line HepG2-A16-CD81EGFP
Details: human, HepG2-A16-CD81EGFP cells; read-out: INHIBITION
Summary of the method: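 Uninfected HepG2-A16-CD81EGFP cells, 3 × 10^3 per well, 1536-well, plated on prespotted compound at 10 μM final, parasite-free screening media added to match infected plates; puromycin 10 μM positive, DMSO 0.5% negative; run in parallel with 48 h PbLuc assay at 37 °C, 5% CO2; viability by CellTiter-Glo luminescence, normalized to controls.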

SMILES	cytotoxicity at 10 µM
NC(=O)C1CCN(C(=O)CCSCc2ccc(Cl)c(Cl)c2)CC1	-1.35%
Fc1ccc(OCc2nnc([C@H]3CCN(Cc4ccccn4)C3)o2)cc1	0.413%
Cc1nn(-c2ccccn2)c(C)c1[C@@H]1C=C[C@@H](NC(=O)NC(C)C)C1	1.52%
O=C1c2ncccc2C(CCO)N1Cc1ccccc1 (stereo not given)	-4.26%
COc1cccc(N2CCN(C(=O)COc3c(C)occc3=O)CC2)c1	-1.29%
O=C(NCC(O)c1cccs1)c1ccco1 (stereo not given)	-14.7%
Cc1oncc1C(=O)N1CC2CC1(C(=O)NCc1ccco1)C2	4.76%
Cn1cc(CN2CC[C@H]3[C@H]2CC(=O)N3Cc2ccncc2)cn1	-5.87%
Cc1ccc(CNC(=O)c2nc3c(o2)CN(c2ncccn2)C3)o1	-5.58%
O=C(NC1CCc2[nH]c(=O)ccc2C1)C1CCOCC1 (stereo not given)	1.42%
CCS(=O)(=O)N1CCC2(CN(C(=O)c3cscn3)C2)C1	10.8%
O=c1cc(CN2CCCC2)nc2n1CCCN(CC1CCOCC1)C2	9.97%
O=C(c1cscn1)N1C[C@@H](Oc2cccnc2)[C@H]2OCCC[C@H]21	7.77%
Cc1ccc(NCc2nc3n(n2)CCCCC3)c(C)c1	4.7%
Cc1c(S(=O)(=O)N2CCOCC2)cc2c(C)cc(=O)n3c2c1CCC3	3.36%
CSCc1cccc(S(=O)(=O)N2CCCCCC2)c1	6.91%
COc1c(C(=O)NCc2cccnc2)nnn1Cc1ccccc1	12.5%
CC(C)N1CCCC(c2cc(C(F)(F)F)nc3nccn23)C1 (stereo not given)	-11.1%
CNc1cncc(C2CCCN2C(=O)Cn2ccnc2C)n1 (stereo not given)	-4.31%
CS(=O)(=O)N1CCC(n2nnn(-c3ccccc3)c2=O)CC1	2.58%
Oc1cc(-c2nccs2)nc(C2CCN(Cc3cccs3)CC2)n1	16.7%
CN(C(=O)c1cc(F)ccc1F)[C@@H]1CC[C@@H](O)[C@@H]1O	-0.822%
CS(=O)(=O)N1CCC(c2ccncn2)CC1	6.77%
Cn1nccc1CCC(=O)N1CCOC(c2cnccn2)C1 (stereo not given)	-25.9%
Cc1cc(-c2ccc(C(=O)O)cc2)nc(C2CCN(C(C)C)CC2)n1	-26.3%
Oc1nc(-c2cnccn2)nc2c1CCN(Cc1ccccn1)C2	1.51%
O=C(c1ccc(Cl)s1)N1CCC2(COc3ncccc3S(=O)(=O)N2)C1 (stereo not given)	8.77%
CCC(CC)C(O)CNC(=O)Cc1c[nH]c2ncccc12 (stereo not given)	0.476%

SMILES	cytotoxicity at 10 µM
CN(C)c1cc(C(=O)Nc2cccnc2N2CCSCC2)ccn1	-2.9%
O=S(=O)(c1cccc(Cl)c1)N1CCCC(Cn2cncn2)C1 (stereo not given)	-7.21%
Brc1cnc(NCCCOCC2CCOC2)nc1 (stereo not given)	-2.15%
Cc1ccccc1C(C)NC(=O)CN1CCN(Cc2cccs2)CC1 (stereo not given)	48.9%
CC(NCCc1nccn1Cc1ccccc1)c1ccsc1 (stereo not given)	8.4%
CC(Oc1cccc(F)c1)C(=O)N(CC(N)=O)C1CCCC1 (stereo not given)	-1.21%
CCOc1ccc2c(c1)C=C(C(=O)NC(C)Cn1cccn1)CO2 (stereo not given)	6.95%
CN(C)c1cc(CNC(=O)C2COc3ccccc3O2)ccn1 (stereo not given)	2.5%
NS(=O)(=O)CCNC(=O)c1cc2ccccc2nc1N1CCCC1	-10.7%
O=C(NCCc1ccn(-c2ccc(F)cc2)n1)C1CCCO1 (stereo not given)	-0.198%
CN(c1c(F)cccc1F)S(=O)(=O)c1cc2c(c(C(=O)O)c1)OCCO2	-7.57%
CC(C)n1cc(S(=O)(=O)N2CCCC(N3CCCCC3)C2)cn1 (stereo not given)	2.78%
CCc1nc(CCNC(=O)C2CC2)sc1C	-14.1%
Cc1nc(CN2CCC(CNC(=O)CCC3CCCC3)CC2)oc1C	-1.29%
COc1cccc(C2(CNC(C)c3nnc(C)o3)CCCC2)c1 (stereo not given)	-1.64%
O=C(Cc1ccc2c(c1)CCC2)N1CCCC1Cn1cccn1 (stereo not given)	-139%
Cc1cnn(CC2CCCCN2C(=O)Cc2c(C)noc2Cl)c1 (stereo not given)	-5.43%
Cc1cc(NC(=O)CNC(C)(C)c2ccccc2)on1	-8.18%
COc1ncc(C)cc1NC(=O)CCc1ccccn1	-9.58%
CN(CCc1ccncc1)C(=O)C1CSCN1C(=O)C(C)(C)C (stereo not given)	-8.2%
Cn1cc(S(=O)(=O)NC(=O)C2(c3ccccc3)CCC2)cn1	-6.85%
Cc1nc(C(C)(C)C)sc1C(=O)NCCn1cccn1	-3.17%
CCN(C(=O)c1cccc2c1OCO2)c1ccc(Br)cn1	3.44%
O=c1n(CCSCCOc2ccc(Br)cc2)nc2ccccn12	10%
COC(=O)NCC(=O)NC(c1ccc(Cl)cc1)C(F)(F)F (stereo not given)	9.09%
Cc1noc(C)c1CN(C)C(=O)CCOc1ccc(Cl)cc1	-2.51%
CCCN1CCCN(C(=O)c2oc(C)nc2C)CC1	24.3%
